One experiment deals with Candida albicans. The experiment is described as follows: Antifungal activity against Candida albicans. It counts as functional. The method in brief:
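Geometric mean MIC across 26–30 C. albicans strains.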

The test system of a further experiment is Aspergillus. Briefly: Antifungal activity against Aspergillus species. It counts as functional. Put shortly:
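Geometric mean MIC across 37 Aspergillus strains: 17 A. fumigatus, 11 A. flavus, 5 A. niger and 4 A. terreus.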

Drawing on ChEMBL document CHEMBL1148554, “Hydroxylated analogues of the orally active broad spectrum antifungal, Sch 51048 (1), and the discovery of posaconazole [Sch 56592; 2 or (S,S)-5]” (2006), this text covers MIC for eight compounds.

SMILES strings stand for the structures. In brackets after ≈: the same amount, converted by molar mass. Some results are limits rather than exact numbers.

The term MIC denotes the lowest concentration that inhibits growth of the organism. Read a low MIC as inhibition by little substance. For `C[C@H]([C@@H](C)O)n1ncn(-c2ccc(N3CCN(c4ccc(OC[C@@H]5CO[C@@](Cn6cncn6)(c6ccc(F)cc6F)C5)cc4)CC3)cc2)c1=O`, the minimal inhibitory concentration (MIC) is below 0.006 µg/mL against Candida albicans and 0.09 µg/mL (≈ 0.131 µM) in the experiment with Aspergillus.
Taken in the same sequence, the figures for `CC[C@H]([C@@H](C)O)n1ncn(-c2ccc(N3CCN(c4ccc(OC[C@@H]5CO[C@@](Cn6cncn6)(c6ccc(F)cc6F)C5)cc4)CC3)cc2)c1=O` were 0.014 µg/mL (≈ 0.02 µM) and below 0.077 µg/mL.
As for `C[C@H](O)[C@@H](C)n1ncn(-c2ccc(N3CCN(c4ccc(OC[C@@H]5CO[C@@](Cn6cncn6)(c6ccc(F)cc6F)C5)cc4)CC3)cc2)c1=O`, the MIC is 0.03 µg/mL (≈ 0.0437 µM) in the experiment on Candida albicans and 0.08 µg/mL (≈ 0.116 µM) in the experiment on Aspergillus.
Take `CC[C@H]([C@H](C)O)n1ncn(-c2ccc(N3CCN(c4ccc(OC[C@@H]5CO[C@@](Cn6cncn6)(c6ccc(F)cc6F)C5)cc4)CC3)cc2)c1=O`: the values for the MIC with Candida albicans and against Aspergillus were 0.022 µg/mL (≈ 0.0314 µM) and below 0.09 µg/mL, respectively.
On the same counts, the results for `C[C@@H](O)[C@H](C)n1ncn(-c2ccc(N3CCN(c4ccc(OC[C@@H]5CO[C@@](Cn6cncn6)(c6ccc(F)cc6F)C5)cc4)CC3)cc2)c1=O` are below 0.007 µg/mL and below 0.05 µg/mL.
On the same counts, the results for `C[C@H](O)[C@H](C)n1ncn(-c2ccc(N3CCN(c4ccc(OC[C@@H]5CO[C@@](Cn6cncn6)(c6ccc(F)cc6F)C5)cc4)CC3)cc2)c1=O` are 0.02 µg/mL (≈ 0.0291 µM) and 0.06 µg/mL (≈ 0.0874 µM).
As for `CC[C@@H]([C@@H](C)O)n1ncn(-c2ccc(N3CCN(c4ccc(OC[C@@H]5CO[C@@](Cn6cncn6)(c6ccc(F)cc6F)C5)cc4)CC3)cc2)c1=O` (mixture of isomers), the MIC was 0.019 µg/mL with Candida albicans and below 0.086 µg/mL in the experiment on Aspergillus.
Taken in the same sequence, the figures for `CC[C@@H]([C@H](C)O)n1ncn(-c2ccc(N3CCN(c4ccc(OC[C@@H]5CO[C@@](Cn6cncn6)(c6ccc(F)cc6F)C5)cc4)CC3)cc2)c1=O` [POSACONAZOLE] were 0.018 µg/mL (≈ 0.0257 µM) and below 0.048 µg/mL.
